ChEMBL document CHEMBL1137260, “Design and biological evaluation of novel tubulin inhibitors as antimitotic agents using a pharmacophore binding model with tubulin” (J Med Chem, 2006)

Key:
[1] = test system: Huh-7; assay: Antiproliferative activity against human Huh7 cells after 48 hrs; type: functional, cell-based; conditions: Huh-7, 48 h
How it was run: (§1)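 Cells kept in DMEM with 10% FBS/glutamine/antibiotics, 37 °C, 5% CO2; 2 × 10⁴ cells seeded, after 24 h exposed to compounds (0.01–100 µM) for 48 h. Part of the supernatant was removed, CellTiter 96 Aqueous reagent added, 2 h further incubation at 37 °C, absorbance at 490 nm read; IC50 derived. Huh7 is a hepatoma line, 293T renal epithelial.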

[2] = test system: HEK-293T; assay: Antiproliferative activity against human 293T cells after 48 hrs; type: functional, cell-based; how it was run: as §1
[3] = target: Tubulin; assay: Inhibition of tubulin polymerization; type: protein-complex assay, Homo sapiens
How it was run: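 Tubulin polymerization kit used; components added to wells at 0 °C with 340 nm baselines, then assembly followed at 0 °C and 37 °C and measured turbidimetrically. Compounds tested at 0, 3, 10 and 30 µM; IC50 calculated from the polymerization data.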

[4] = test system: SNU-398; assay: Cell cycle arrest in SNU398 cells by accumulation at G2/M phase at 50 nM; type: functional, Homo sapiens
How it was run: (§2)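 SNU-398 hepatoma cells (5 × 10⁵) seeded, grown 24 h, then 48 h with compound or carrier alone. Harvested, PBS-washed twice, stained with a cell cycle analysis kit, analysed by flow cytometry; cell cycle phase percentages estimated, G2/M fraction reported.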

[5] = test system: SNU-398; assay: Cell cycle arrest in SNU398 cells by accumulation at G2/M phase at 500 nM; type: functional, Homo sapiens; how it was run: as §2
[6] = test system: SNU-398; assay: Cell cycle arrest in SNU398 cells by accumulation at G2/M phase at 5000 nM; type: functional, Homo sapiens; how it was run: as §2

Row | Structure (SMILES) | IC50 [1] | IC50 [2] | IC50 [3] | Activity [4] | Activity [5] | Activity [6]
1 | O=C(/C=C/c1cccc2ccccc12)c1ccc(NC(=O)c2cccs2)cc1 | > 100 µM | > 100 µM |  |  |  | 
2 | O=C(/C=C/c1ccccn1)c1ccccc1 [WR-190433] | 14.3 µM | 13.8 µM | > 30 µM |  |  | 
3 | CC(=O)Nc1ccc(C(=O)/C=C/c2ccccn2)cc1 | 9.6 µM | 13.7 µM | 15.7 µM | 37.7% | 37.1% | 43.3%
4 | O=C(/C=C/c1ccccn1)c1ccc(NC(=O)c2ccco2)cc1 | 9.9 µM | 9.8 µM |  | 36.3% | 36.3% | 46.6%
5 | CN(C)CC(=O)Nc1ccc(C(=O)/C=C/c2ccccn2)cc1 | 8.4 µM | 8.2 µM | 19.8 µM | 31.9% | 32.7% | 43%
6 | CCOc1ccc(C(C)(C)C(=O)Nc2ccc(C(=O)/C=C/c3ccccn3)cc2)cc1 | > 100 µM | > 100 µM |  |  |  | 
